GPR7 antagonist: GPR7 receptor antagonists, primary screen, cell-based, fluorescence, single concentration. GPR7-expressing cells, fluorescence antagonist assay. inhibition, % at 4.4 µM. 1.1% of 290,000 active; in the data active = inhibition above about 16%, passing the limit was not always enough;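 note: cells stimulated with the agonist NPW; 0% = agonist with vehicle and 100% = vehicle without agonist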
Target sequence (P48145 whole entry, looked up): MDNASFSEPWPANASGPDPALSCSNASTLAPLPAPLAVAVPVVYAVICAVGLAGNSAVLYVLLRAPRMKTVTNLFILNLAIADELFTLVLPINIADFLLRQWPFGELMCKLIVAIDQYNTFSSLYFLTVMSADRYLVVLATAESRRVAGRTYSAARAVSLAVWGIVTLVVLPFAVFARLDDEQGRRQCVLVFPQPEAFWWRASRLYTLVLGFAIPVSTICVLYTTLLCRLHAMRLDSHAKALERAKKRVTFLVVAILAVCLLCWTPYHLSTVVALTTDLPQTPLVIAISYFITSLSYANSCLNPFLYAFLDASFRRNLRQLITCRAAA
OX1R antag-1: OX1R (HCRTR1) antagonists, primary screen, fluorescence, CHO/OX1R cells, Fluo-8 calcium, orexin A; Orexin/Hypocretin receptor type 1 (Homo sapiens), O43613; Fluo-8 calcium fluorescence; inhibition, % at 5 µM; 0.43% of 330,000 active;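 active = inhibition above its plate's threshold, mean inhibition of all tested compounds on the plate plus 3 SD, cut at about 37% in these data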;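 note: 0% = orexin A challenge wells and 100% = SB-334867-A antagonist wells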
CHO parental Ca: ATP-evoked calcium signal inhibitors, parental CHO, primary screen, counter-screen for OX1R antagonist project, cell-based, fluorescence, Fluo-8 calcium dye; parental CHO-K1, ATP-induced calcium, Fluo-8 fluorescence; 0.63% of 330,000 active; inhibition, % at 5.6 µM; AID 463079, 2010;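 active = inhibition above that plate's mean sample inhibition plus 3 SD, cut at about 26% in these data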;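 note: 0% = ATP-challenged DMSO wells and 100% = DMSO wells without ATP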
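material = parental CHO cells | also added = ATP as calcium-mobilizing challenge | dosing = single point at 5.6 µM | detection = intracellular calcium via Fluo-8 no-wash fluorescent dye | read-out = % inhibition | benchmarks = low control ATP plus DMSO, high control DMSO only | repeats = one well per compound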
TAAR1 ag: human TAAR1 agonists, primary screen, Fluo-8 calcium fluorescence, CHO RD-HGA16 cells; Trace amine-associated receptor 1 (Homo sapiens), Q96RJ0; vehicle wells 0%, saturating PEA agonist 100%; activation, % at 3 µM; 0.99% of 360,000 active;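 active = activation above the mean activation of all test compounds in the run plus 3 SD, cut at about 38% in these data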
Target sequence (Q96RJ0 whole entry, looked up): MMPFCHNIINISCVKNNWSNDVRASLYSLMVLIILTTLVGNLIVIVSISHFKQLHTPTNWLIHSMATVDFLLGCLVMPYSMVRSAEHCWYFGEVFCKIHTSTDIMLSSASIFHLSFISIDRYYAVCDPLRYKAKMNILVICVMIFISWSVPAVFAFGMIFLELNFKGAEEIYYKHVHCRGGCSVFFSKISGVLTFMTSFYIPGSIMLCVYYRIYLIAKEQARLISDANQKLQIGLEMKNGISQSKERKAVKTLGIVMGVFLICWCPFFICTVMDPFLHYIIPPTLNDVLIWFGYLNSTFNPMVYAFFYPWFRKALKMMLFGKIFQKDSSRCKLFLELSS
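Test system: RD-HGA16 (CHO) cells co-expressing Gα16 and hTAAR1 / Benchmarks: DMSO vehicle as 0%, PEA at EC100 as 100% / Repeats: no replicates (n 1) / Measure: % activation from peak over basal fluorescence ratio, DMSO-to-PEA scaled / Timing: 17-24 h plating, Fluo-8 75 min 37 °C, 30 min RT / Technique: kinetic Fluo-8 calcium fluorescence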
TAAR1 antag: human TAAR1 antagonists, primary screen, Fluo-8 calcium fluorescence, CHO RD-HGA16 cells. antagonist. inhibition, % at 3 µM. 1.5% of 360,000 active. AID 624466, 2012;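 active = inhibition above a per-plate cutoff, the mean inhibition of test compounds on that plate plus 3 SD, cut at about 49% in these data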;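 note: 0% = DMSO plus EC80 beta-PEA response and 100% = DMSO alone without agonist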
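Test system: CHO RD-HGA16 cells bearing hTAAR1 | Reagent: β-PEA, EC80 | Compound dosing: 3 µM, single point | Schedule: Dye loading 75 min at 37 °C, then 30 min room temperature | Signal: Calcium fluorescence with Fluo-8 | Evaluation: Percent inhibition of PEA-evoked calcium signal, max/basal emission ratio | Control set: DMSO-only wells and EC80 β-PEA-stimulated wells | Repeats: Singlicate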
OX1R antag-2: antagonists of human orexin 1 receptor (OX1R) | 1.8% of 330,000 active | OX1R-expressing cells, FRET antagonist read-out | inhibition, % at 6.6 µM | AID 485270, 2010; in the data active = inhibition mostly above about 38%, no sharp cut-off; inactive = mostly below about 40%;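 note: 0% = agonist challenge alone and 100% = reference antagonist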
OX1R Ca confirm: OX1R (HCRTR1) antagonists, confirmation, fluorescence, CHO/OX1R cells, Fluo-8 calcium, orexin A. AID 492963, 2010. shares compounds with OX1R antag-1. 38% of 1,100 active. orexin A calcium Fluo-8 fluorescence. inhibition, % at 5 µM; in the data active = inhibition above about 29%;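 note: 0% = agonist challenge alone and 100% = reference antagonist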
CHO Ca counter: ATP-evoked calcium inhibition in parental CHO, counter-screen for OX1R antagonist project, cell-based, fluorescence, CHO-K1, triplicate. shares compounds with OX1R antag-1. ATP-induced calcium, Fluo-8 fluorescence. inhibition, % at 5.6 µM. 9.3% of 1,100 active. AID 492965, 2010;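 active = inhibition above a per-plate limit, the mean inhibition of that plate's test compounds plus 3 SD, cut at about 25% in these data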;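 note: 0% = ATP challenge with DMSO and 100% = DMSO without ATP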
OX1R HTRF confirm: OX1R (HCRTR1) antagonists, confirmation, cell-based, HTRF; shares compounds with OX1R antag-2; OX1R-expressing cells, HTRF antagonist assay; inhibition, % at 6.6 µM; 49% of 1,800 active; in the data active = inhibition above about 55%;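 note: CHO cells expressing OX1R stimulated with orexin A at about EC80; 0% = agonist challenge alone and 100% = reference antagonist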
CHO-K1 HTRF: signal inhibition in parental CHO-K1 cells, counter-screen for OX1R antagonist project, cell-based, HTRF | shares compounds with OX1R antag-2 | HTRF counterscreen | inhibition, % at 6.6 µM | 48% of 1,800 active | AID 493232, 2011; in the data active = inhibition above about 17%;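 note: 0% = agonist challenge with vehicle and 100% = vehicle alone without agonist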
An asterisk follows results filed as active; · = not tested or not shown. Most compounds without a hit are left out; they make up all but 4.6% or so of the library.

SMILES | GPR7 antagonist | OX1R antag-1 | CHO parental Ca | TAAR1 ag | TAAR1 antag | OX1R antag-2 | OX1R Ca confirm | CHO Ca counter | OX1R HTRF confirm | CHO-K1 HTRF
CCC(=O)Nc1ccc(NC(=S)NC(=O)c2oc3ccccc3c2C)cc1 | -9.2 | -25.3 | -5.9 | 6.3 | -24.9 | 5.3 | · | · | · | ·
Cc1nc2c(OCCOc3ccc(F)cc3)cccn2c1N(C)C(=O)CCC1CCCC1 | · | · | · | 1.2 | 26.3 | · | · | · | · | ·
COc1ccccc1NC(=O)[C@@H]1CCCN1S(=O)(=O)c1ccc(Cl)cc1 | · | 48.4* | -10.7 | 4.7 | -12.7 | 58.5* | 52.0* | -27.0 | 69.9* | -22.2
O=C(c1ccccc1)N1CCN(c2nc3ccc([N+](=O)[O-])cc3s2)CC1 | -11.3 | 22.8 | 23.7 | 5.8 | 4.6 | 31.2 | 27.1 | 22.5 | · | ·
COCCCN1C(=O)C(CC(=O)NC2CCCCC2)CC(C(=O)N2CCCCCC2)=C1C (centres undefined) | · | · | · | -0.7 | 6.8 | · | · | · | · | ·
Cc1nc(-c2coc3cc(O)c(C)cc3c2=O)cs1 | -8.5 | 33.0 | -5.5 | -2.4 | 13.0 | 85.7* | 28.5 | -14.5 | 88.6* | -2.7
Cn1c(SCC(=O)Nc2sccc2C(N)=O)nc2ccccc2c1=O | · | 36.5 | -18.8 | 10.9 | -7.6 | 25.1 | 8.2 | 4.2 | · | ·
O=C(Nc1ccccc1)OCCNC(=O)c1cccc(Br)c1 | 7.4 | -13.4 | 6.1 | 5.6 | -1.9 | 6.5 | · | · | · | ·
CCOC(=O)c1c(NC(=O)c2noc3c2CCCC3)sc(C)c1C | 1.2 | · | · | · | · | · | · | · | · | ·
CN(C)S(=O)(=O)N1CCCC(C(=O)c2ccc(-c3ccccc3)c(F)c2)C1 (centres undefined) | -10.9 | 29.7 | 5.0 | 3.5 | 11.9 | 26.9 | -3.1 | -3.4 | · | ·
Cc1cc(=O)oc2cc(NC(=O)CN3C(=O)NC(C)(c4ccccc4)C3=O)ccc12 (centres undefined) | · | -21.1 | -7.6 | 10.7 | -11.8 | 26.5 | · | · | · | ·
CC(C)n1ncc2c(C(=O)NCC(=O)Nc3ccccc3Br)cc(C3CC3)nc21 | · | 44.6* | -35.1 | · | · | 39.7* | 4.2 | -3.5 | 44.4 | 2.3
COC(=O)c1cn(CCOc2ccc(C)cc2)c2ccccc12 | -7.6 | -24.6 | -19.1 | 4.5 | 1.2 | 8.1 | · | · | · | ·
Cc1ccccc1C(=O)Nc1ccc(C(=O)N/N=C/c2ccc(F)cc2)cc1 | 5.4 | -4.2 | 11.7 | 11.9 | 34.2 | 8.2 | · | · | · | ·
CCOc1ccccc1C(=O)Nc1cc(OC)ccc1OC | -10.2 | 61.1* | -2.0 | 2.0 | 16.0 | 68.5* | 3.4 | -16.7 | 88.7* | -3.4
CCOC(=O)C1=C(COC(=O)c2cc(Br)c(Br)s2)NC(=O)NC1C (centres undefined) | · | 31.6 | -22.8 | 6.7 | 35.7 | 49.3* | 18.9 | -7.9 | 30.6 | 7.4
Cc1csc(-c2coc3cc(O)cc(C)c3c2=O)n1 | -12.0 | 60.1* | -4.4 | 3.3 | -17.0 | 93.6* | 24.9 | 4.4 | 91.3* | 7.1
N#Cc1ccccc1OCC(=O)Nc1c(C(=O)C2CC2)oc2ccccc12 | -7.2 | -19.0 | 8.0 | 6.9 | 16.7 | 14.9 | · | · | · | ·
CC(=O)Nc1ccc(N(C)C)cc1[N+](=O)[O-] | -3.5 | -19.1 | -8.4 | 6.0 | -16.1 | 44.7 | · | · | · | ·
CN1CCC/C1=C/C=C1\SC(=S)NC1=O | -1.7 | 46.5 | 31.8 | 16.6 | -3.8 | 79.9* | 33.2* | 32.2* | 54.6 | 98.2*
Cc1nc2ccc(NS(=O)(=O)c3c(F)cc(F)cc3Br)cc2s1 | · | 38.0 | -1.5 | 4.2 | 15.3 | 13.3 | 15.5 | 16.0 | · | ·
CCCCCCCCN1C(=O)[C@@H](CC(=O)N2CCN(C(=O)C3CC3)CC2)C[C@@]2(C(=O)OC)C1=C[C@H](C1CCCC1)O[C@@H]2C | · | · | · | -2.4 | -20.9 | · | · | · | · | ·
COc1cc2cc(C(=O)N/N=C/c3ccccc3Cl)[nH]c2cc1OC | -12.4 | 29.9 | -29.4 | 4.5 | 11.6 | 75.9* | 17.5 | -9.7 | 89.3* | 13.5
O=C(Nc1ccc(N2CCN(c3ccc(C(F)(F)F)cn3)CC2)nc1)c1cccs1 | -17.9 | 15.2 | -7.6 | 3.1 | -22.8 | 5.5 | · | · | · | ·
CCC1CCCCN1C(=S)NN=C(C)c1ccccn1 (centres undefined) | · | · | · | 3.2 | -35.8 | · | · | · | · | ·
SMILES | GPR7 antagonist | OX1R antag-1 | CHO parental Ca | TAAR1 ag | TAAR1 antag | OX1R antag-2 | OX1R Ca confirm | CHO Ca counter | OX1R HTRF confirm | CHO-K1 HTRF
CC(C)(C)[C@@H]1COC(=O)[C@H](Cc2ccc(F)cc2)C/C=C\C[C@@H](CC(=O)N(CCO)Cc2ccccc2)C(=O)N1 | · | 56.8 | -15.2 | 20.9 | 43.8 | 66.9* | 21.7 | -17.7 | 72.4* | -2.6
NNC(=O)c1nc[nH]c1C(=O)Nc1ccccc1 | -17.8 | 25.4 | -20.9 | 2.6 | -15.6 | 51.5* | 8.2 | 17.2 | 22.6 | 3.4
COC(=O)[C@]12C[C@H](CC(=O)NCC3CCCCC3)C(=O)N(Cc3ccccc3)C1=C[C@H](C1CCCC1)O[C@@H]2C | · | · | · | -2.5 | -28.6 | · | · | · | · | ·
CCOc1ccccc1NC(=O)C1CCCN1S(=O)(=O)c1ccccc1C(F)(F)F (centres undefined) | · | 76.1* | -21.4 | -0.8 | -2.5 | 79.0* | 39.1* | -15.9 | 84.5* | -4.1
CCSc1nnc(NC(=O)c2ccc3ccccc3n2)s1 | 7.6 | 78.8* | -0.9 | -0.4 | -6.0 | 93.5* | 43.5* | -1.6 | 92.0* | 6.7
Cc1[nH]c(=O)[nH]c(=O)c1S(=O)(=O)N1CCCC(C(=O)NCCc2ccc(Cl)cc2)C1 (centres undefined) | -7.7 | 33.5 | -0.2 | · | · | 24.9 | 1.0 | -7.4 | · | ·
Cc1cccc(OCC(=O)N/N=C\c2cn(C)c3ccccc23)c1 | -0.3 | 29.7 | 1.4 | -1.9 | -1.7 | 45.2* | 4.5 | 6.7 | 38.4 | 2.8
N#CCC(=O)Nc1ccc(C(=O)Nc2ccc3c(c2)OCO3)cc1 | · | 67.0* | -12.4 | 7.5 | -3.2 | 67.3* | 15.5 | 2.8 | 30.7 | 4.3

Bioassay records as filed in PubChem.
